Laboratory results from ChEMBL document CHEMBL4038313, “Expanding the Antiviral Spectrum of 3-Fluoro-2-(phosphonomethoxy)propyl Acyclic Nucleoside Phosphonates: Diamyl Aspartate Amidate Prodrugs” (J Med Chem, 2017).

Legend:
[1] = tested on: Human immunodeficiency virus 1; experiment: Antiviral activity against HIV-1 infected in human MT4 cells measured on day 5 post-infection by trypan blue dye staining-based method; format: functional, cell-based; settings: Human immunodeficiency virus 1, MT4, 120 h
[2] = tested on: Human immunodeficiency virus 2; experiment: Antiviral activity against HIV-2 infected in human MT4 cells measured on day 5 post-infection by trypan blue dye staining-based method; format: functional, cell-based; settings: Human immunodeficiency virus 2, MT4, 120 h
[3] = tested on: Hepatitis B virus; experiment: Antiviral activity against HBV ayw1 infected in human HepG2(2.2.15) cells assessed as reduction in viral replication by measuring intracellular viral DNA copy number after 6 days byr by real-time qPCR assay; format: functional, cell-based; settings: ayw1, HepG2 2.2.15, 144 h
How it was run: (§1)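 Run as the HepG2.2.15 6-day assay (triplicate compound, medium with compound renewed at day 3). At the end, total intracellular DNA was isolated from the cells and HBV DNA copy number measured by TaqMan qPCR. EC50/EC90 derived; SI is CC50/EC50.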

[4] = Selectivity index, ratio of CC50 for HepG2.2.15 cells to EC50 for HBV ayw1 infected in human HepG2(2.2.15) cells assessed as reduction in viral replication by measuring extracellular viral DNA copy
How it was run: (§2)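 HepG2.2.15 cells (two copies of HBV ayw1 genome), 1.5 × 10^4/well in DMEM with 2% FBS and 380 μg/mL G418. After 16–24 h, compound added in triplicate, medium with compound renewed at day 3. Supernatant collected at day 6, Pronase-treated, and extracellular HBV DNA measured by TaqMan qPCR (precore/core) against an HBV DNA standard curve. EC50/EC90 derived; CC50 by MTS uptake.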

[5] = Selectivity index, ratio of CC50 for HepG2.2.15 cells to EC50 for HBV ayw1 infected in human HepG2(2.2.15) cells assessed as reduction in viral replication by measuring intracellular viral DNA copy; how it was run: as §1
[6] = Cytotoxicity against human HepG2.2.15 cells assessed as cell viability by tetrazolium dye uptake assay; format: cell-based, HepG2 2.2.15
How it was run: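 HepG2.2.15 cells (two integrated copies of HBV ayw1 genome) were seeded at 1.5 × 10^4 cells/well in DMEM with 2% FBS, 380 μg/mL G418, glutamine, antibiotics and nonessential amino acids. After 16−24 h, medium with various compound concentrations was added in triplicate and renewed on day 3. After 6 days of treatment, viability was read by MTS uptake and CC50 was calculated.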

[7] = tested on: Hepatitis B virus; experiment: Antiviral activity against HBV ayw1 infected in human HepG2(2.2.15) cells assessed as reduction in viral replication by measuring extracellular viral DNA copy number after 6 days by real-time qPCR method; format: functional, cell-based; settings: ayw1, HepG2 2.2.15, 144 h; how it was run: as §2
[8] = tested on: Human immunodeficiency virus 1; experiment: Selectivity ratio of EC50 for tenofovir-resistant CXCR4-tropic HIV-1 NL4-3 harboring reverse transcriptase K65R mutant infected in human MT4 cells to EC50 for CXCR4-tropic HIV-1 NL4-3 infected in human MT4 cells; format: functional
How it was run: (§3)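 MT-4 cells, 1 × 10^4 per well, given compound dilutions and wild-type NL4-3 or K65R NL4-3. Virus titred to give 85–95% cell killing at day 6. Incubated 6 days at 37 °C, 5% CO2. Viability read by XTT at 450/650 nm. EC50 from CPE reduction and toxicity from uninfected drug wells, by four-parameter fit. Fold change is K65R EC50 over wild-type EC50.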

[9] = Cytotoxicity against human PHA-stimulated PBMC assessed as cell viability by tetrazolium dye assay; format: cell-based
[10] = Selectivity index, ratio of CC50 for human PHA-stimulated PBMCs to IC50 for CCR5 tropic HIV1 BaL infected in human PHA-stimulated PBMC
[11] = tested on: Human immunodeficiency virus 1; experiment: (§4) Antiviral activity against CXCR4-tropic HIV-1 NL4-3 infected in human PHA-stimulated PBMC assessed as inhibition of viral replication by measuring reduction in p24 antigen production preincubated with cells for 30 mins followed by viral infection measured on day 10 post infection in presence of IL-2 by ELISA; format: functional; settings: Human immunodeficiency virus 1, NL4-3
How it was run: (§5)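 PBMCs stimulated with 2 μg/mL PHA for 3 days at 37 °C, then 5 × 10^5 cells/ml preincubated 30 min at 37 °C with serial compound dilutions plus 2 ng/mL IL-2. Infected with 1500 pg/well HIV-1 BaL or 500 pg/well other isolates. IL-2 re-added on days 3 and 6. Supernatant p24 Ag measured by ELISA at day 10. EC50 is 50% inhibition of replication.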

[12] = Cytotoxicity against human MT4 cells assessed as reduction in cell viability after 6 days by XTT tetrazolium dye-based assay; how it was run: as §3
[13] = Selectivity index, ratio of CC50 for human PHA-stimulated PBMC to IC50 for CXCR4-tropic HIV-1 NL4-3 infected in human PHA-stimulated PBMC
[14] = tested on: Human immunodeficiency virus 1; experiment: as §4, with “CCR5 tropic HIV1 BaL” for “CXCR4-tropic HIV-1 NL4-3”; format: functional; settings: Human immunodeficiency virus 1, BaL; how it was run: as §5
[15] = tested on: Human immunodeficiency virus 1; experiment: Antiviral activity against tenofovir-resistant CXCR4-tropic HIV-1 NL4-3 harboring reverse transcriptase K65R mutant infected in human MT4 cells assessed as inhibition of viral replication inhibition of virus-induced cytopathic effect after 6 days by XTT dye based assay; format: functional, cell-based; settings: Human immunodeficiency virus 1, NL4-3, MT4, 144 h; how it was run: as §3
[16] = tested on: Human immunodeficiency virus 1; experiment: Antiviral activity against CXCR4-tropic HIV-1 NL4-3 infected in human MT4 cells assessed as inhibition of virus-induced cytopathic effect after 6 days by XTT dye based assay; format: functional, cell-based; settings: Human immunodeficiency virus 1, NL4-3, MT4, 144 h; how it was run: as §3

Structure (SMILES)	EC50 [3] [nM]	EC90 [3] [nM]	Ratio CC50/EC50 [4]	Ratio CC50/EC50 [5]	CC50 [6] [nM]	EC50 [7] [nM]	EC90 [7] [nM]	Ratio EC50 [8]	CC50 at 144 h [12] [nM]	EC50 [15] [nM]	other results
Nc1nc(N)c2ncn(C[C@H](CF)OCP(=O)(O)O)c2n1	–	–	–	–	–	–	–	–	–	–	EC50 [1]: 4300 nM; EC50 [2]: 4600 nM
Nc1ccn([C@@H]2CS[C@H](CO)O2)c(=O)n1 [LAMIVUDINE]	8.87	> 2000	>105	>225	> 2000	20	> 2000	–	–	–	–
C=C1[C@H](CO)[C@@H](O)C[C@@H]1n1cnc2c(=O)[nH]c(N)nc21.O [ENTECAVIR]	0.35	> 1000	>2381	>2857	> 1000	< 10	> 1000	–	–	–	–
CC(C)OC(=O)OCOP(=O)(CO[C@H](C)Cn1cnc2c(N)ncnc21)OCOC(=O)OC(C)C.O=C(O)/C=C/C(=O)O [TENOFOVIR DISOPROXIL FUMARATE]	–	–	–	–	–	–	–	2.3	> 20000	11300	CC50 [9]: 14600 nM; Ratio CC50/IC50 [10]: 66; IC50 [11]: 80 nM; Ratio CC50/IC50 [13]: 182; IC50 [14]: 220 nM
Cc1cn([C@H]2C[C@H](N=[N+]=[N-])[C@@H](CO)O2)c(=O)[nH]c1=O [ZIDOVUDINE]	–	–	–	–	–	–	–	1.3	> 500	5	EC50 [16]: 4 nM
